Drawing on ChEMBL document CHEMBL3046507, “Synthesis and herbicidal activities of novel 3-N-substituted amino-6-methyl-4-(3-trifluoromethylphenyl)pyridazine derivatives” (2008), this text covers inhibition for 3 compounds.

Test [1] concerns Brassica rapa subsp. oleifera. In words: Herbicidal activity against Brassica rapa subsp. oleifera assessed as inhibition of fresh plant weight at 600 g/ha using preemergence protocol measured […] under green house conditions. The class given is functional. Particulars: pre-emergence. The method in brief: (§1)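 Pre-emergence treatment. Aboveground fresh weight measured 24 days later; percent inhibition calculated against controls. Two replicates per treatment.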

Test [2] has as its system Spirodela polyrhiza. In words: Inhibition of chlorophyll in Spirodela polyrhiza fronds at 10 ug/mL using light intensity of 45 uE/m2/s measured after 7 days. Particulars: 168 h. It is filed as functional. The method in brief: (§2)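 Giant duckweed assay. Compound in DMF dropped onto filter paper, solvent evaporated 15 min, paper placed in flask with 15 mL fresh medium and shaken >10 min. 10 fronds inoculated per flask and grown 7 days at 23-26 °C, 16 h light/8 h dark, ca. 45 µE m^-2 s^-1. DMF plus medium served as control. Chl extracted in 96% ethanol overnight at 4 °C; OD read at 665 and 649 nm; content expressed as percent of control.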

The test system of test [3] is Digitaria. In words: Herbicidal activity against Digitaria adscendens assessed as inhibition of fresh plant weight at 600 g/ha using postemergence protocol […] under green house conditions. The class given is functional. The conditions noted are these: in Digitaria adscendens, post-emergence. A digest of the protocol: (§3)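 Weed seedlings at one-leaf-and-one-stem stage sprayed post-emergence with test solution at 750, 600, 300, 150 or 75 g/ha. Aboveground fresh weight determined 24 days after treatment; percent inhibition calculated relative to controls. Two replicates per treatment.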

The test system of test [4] is Digitaria. The test can be described thus: Herbicidal activity against Digitaria adscendens assessed as inhibition of fresh plant weight at 600 g/ha using preemergence protocol […] under green house conditions. It is filed as functional. Particulars: in Digitaria adscendens, pre-emergence. The method in brief:
as §1

Test [5] relates to Echinochloa crus-galli. The test can be described thus: Herbicidal activity against Echinochloa crus-galli (barnyard grass) assessed as inhibition of fresh plant weight at 600 g/ha using preemergence protocol […] under green house conditions. Particulars: pre-emergence. It is filed as functional. A digest of the protocol: as §1
The subject of test [6] is Echinochloa crus-galli. In words: Herbicidal activity against Echinochloa crus-galli (barnyard grass) assessed as inhibition of fresh plant weight at 600 g/ha using postemergence protocol measured […] under green house conditions. Particulars: post-emergence. The class given is functional. A digest of the protocol:
as §3

Test [7] relates to Amaranthus retroflexus. The test can be described thus: Herbicidal activity against Amaranthus retroflexus assessed as inhibition of fresh plant weight at 600 g/ha using preemergence protocol measured […] under green house conditions. The conditions noted are these: pre-emergence. The class given is functional. The method in brief:
as §1

The subject of test [8] is Amaranthus retroflexus. In words: Herbicidal activity against Amaranthus retroflexus assessed as inhibition of fresh plant weight at 600 g/ha using postemergence protocol measured after 24 days under green house conditions. The conditions noted are these: post-emergence.
Test [9] has as its system Brassica rapa subsp. oleifera. In words: Herbicidal activity against Brassica rapa subsp. oleifera assessed as inhibition of fresh plant weight at 600 g/ha using postemergence protocol measured after 24 days under green house conditions. Particulars: post-emergence.
Test [10] has as its system Spirodela polyrhiza. The test can be described thus: Inhibition of chlorophyll in Spirodela polyrhiza fronds at 1 ug/mL using light intensity of 45 uE/m2/s measured after 7 days. The class given is functional. The conditions noted are these: 168 h. A digest of the protocol: as §2
Test [11] concerns Digitaria. In words: Herbicidal activity against Digitaria adscendens assessed as inhibition of fresh plant weight at 750 g/ha using preemergence protocol measured after 24 days under green house conditions. Particulars: in Digitaria adscendens, pre-emergence.
Test [12] deals with Digitaria. In words: Herbicidal activity against Digitaria adscendens assessed as inhibition of fresh plant weight at 750 g/ha using postemergence protocol measured after 24 days under green house conditions. Particulars: in Digitaria adscendens, post-emergence.
The test system of test [13] is Amaranthus retroflexus. The test can be described thus: Herbicidal activity against Amaranthus retroflexus assessed as inhibition of fresh plant weight at 75 g/ha using postemergence protocol measured after 24 days under green house conditions. Particulars: post-emergence.
The subject of test [14] is Amaranthus retroflexus. In words: Herbicidal activity against Amaranthus retroflexus assessed as inhibition of fresh plant weight at 750 g/ha using preemergence protocol measured after 24 days under green house conditions. The conditions noted are these: pre-emergence.
Test [15] relates to Amaranthus retroflexus. In words: Herbicidal activity against Amaranthus retroflexus assessed as inhibition of fresh plant weight at 150 g/ha using postemergence protocol measured after 24 days under green house conditions. Particulars: post-emergence.
The subject of test [16] is Amaranthus retroflexus. In words: Herbicidal activity against Amaranthus retroflexus assessed as inhibition of fresh plant weight at 300 g/ha using postemergence protocol measured after 24 days under green house conditions. The conditions noted are these: post-emergence.
In test [17] the test system is Amaranthus retroflexus. The test can be described thus: Herbicidal activity against Amaranthus retroflexus assessed as inhibition of fresh plant weight at 750 g/ha using postemergence protocol measured after 24 days under green house conditions. Particulars: post-emergence.
Test [18] has as its system Brassica rapa subsp. oleifera. The test can be described thus: Herbicidal activity against Brassica rapa subsp. oleifera assessed as inhibition of fresh plant weight at 750 g/ha using preemergence protocol measured after 24 days under green house conditions. The conditions noted are these: pre-emergence.
In test [19] the test system is Brassica rapa subsp. oleifera. In words: Herbicidal activity against Brassica rapa subsp. oleifera assessed as inhibition of fresh plant weight at 75 g/ha using postemergence protocol measured after 24 days under green house conditions. The conditions noted are these: post-emergence.
The subject of test [20] is Brassica rapa subsp. oleifera. The test can be described thus: Herbicidal activity against Brassica rapa subsp. oleifera assessed as inhibition of fresh plant weight at 750 g/ha using postemergence protocol measured after 24 days under green house conditions. The conditions noted are these: post-emergence.
Test [21] has as its system Brassica rapa subsp. oleifera. The test can be described thus: Herbicidal activity against Brassica rapa subsp. oleifera assessed as inhibition of fresh plant weight at 150 g/ha using postemergence protocol measured after 24 days under green house conditions. The conditions noted are these: post-emergence.
Test [22] relates to Brassica rapa subsp. oleifera. In words: Herbicidal activity against Brassica rapa subsp. oleifera assessed as inhibition of fresh plant weight at 300 g/ha using postemergence protocol measured after 24 days under green house conditions. The conditions noted are these: post-emergence.
Test [23] concerns Echinochloa crus-galli. In words: Herbicidal activity against Echinochloa crus-galli (barnyard grass) assessed as inhibition of fresh plant weight at 750 g/ha using preemergence protocol measured after 24 days under green house conditions. The conditions noted are these: pre-emergence.
In test [24] the test system is Echinochloa crus-galli. The test can be described thus: Herbicidal activity against Echinochloa crus-galli (barnyard grass) assessed as inhibition of fresh plant weight at 750 g/ha using postemergence protocol measured after 24 days under green house conditions. Particulars: post-emergence.

Usually inhibition stands for the share of the control response that was lost under treatment.

Consider `CCOC(=O)n1nc(C)cc(-c2cccc(C(F)(F)F)c2)c1=O`, for which the inhibition at 600 g/ha amounted to 87% in test [1]; 13% in the test with Digitaria [3]; 100% in the test with Digitaria [4]; 46% in the test on Echinochloa crus-galli [5]; 0% in the test with Echinochloa crus-galli [6]; 100% with Amaranthus retroflexus [7]. For the same compound, the values for the inhibition at 600 g/ha (in the test with Amaranthus retroflexus [8]; in test [9]) were 61% and 55%, respectively. The same compound had an inhibition at 10 µg/mL in the test on Spirodela polyrhiza [2] of 100%.
`CCCn1nc(C)cc(-c2cccc(C(F)(F)F)c2)c1=O`: the inhibition at 600 g/ha in test [1] was 61%; in the test on Digitaria [3], 19%; in the test on Digitaria [4] it was 100%; with Echinochloa crus-galli [5], 82%; in the test with Echinochloa crus-galli [6], 5%; in the test with Amaranthus retroflexus [7], 51%. The inhibition at 600 g/ha came out at 28% in the test with Amaranthus retroflexus [8] and 6% in test [9]. Moreover, 10 µg/mL produced 90% inhibition in the test with Spirodela polyrhiza [2].
In the case of `O=C(Nc1ccc(F)cc1F)c1cccnc1Oc1cccc(C(F)(F)F)c1` [DIFLUFENICAN], 10 µg/mL produced 94% inhibition in the test on Spirodela polyrhiza [2]. The compound further displayed an inhibition at 1 µg/mL with Spirodela polyrhiza [10] of 90%. Besides, the inhibition at 750 g/ha stood at 100% in the test with Digitaria [11]; 83% with Digitaria [12]; 90% in the test with Amaranthus retroflexus [14]; 100% with Amaranthus retroflexus [17]; 71% in [18]; 98% in test [20]. In addition, the inhibition at 750 g/ha came out at 94% with Echinochloa crus-galli [23] and 67% in the test on Echinochloa crus-galli [24]. Moreover, the inhibition at 75 g/ha in the test with Amaranthus retroflexus [13] turned out to be 41%; in [19], 44%. Also, the results for the inhibition at 150 g/ha (with Amaranthus retroflexus [15]; in test [21]) were 70% and 88%, respectively. The inhibition at 300 g/ha in the test with Amaranthus retroflexus [16] was found to be 74%; in test [22], 94%. Moreover, the inhibition at 600 g/ha in the test on Amaranthus retroflexus [8] amounted to 100%; in test [9], 98%.
